# Reference: ChEMBL document CHEMBL1130231, “Betidamino acid scan of the GnRH antagonist acyline” (J Med Chem, 1997)
# Molecular target: T1, Gonadotropin-releasing hormone receptor (Rattus norvegicus, UniProt P30969)
# T1 sequence (P30969 whole entry): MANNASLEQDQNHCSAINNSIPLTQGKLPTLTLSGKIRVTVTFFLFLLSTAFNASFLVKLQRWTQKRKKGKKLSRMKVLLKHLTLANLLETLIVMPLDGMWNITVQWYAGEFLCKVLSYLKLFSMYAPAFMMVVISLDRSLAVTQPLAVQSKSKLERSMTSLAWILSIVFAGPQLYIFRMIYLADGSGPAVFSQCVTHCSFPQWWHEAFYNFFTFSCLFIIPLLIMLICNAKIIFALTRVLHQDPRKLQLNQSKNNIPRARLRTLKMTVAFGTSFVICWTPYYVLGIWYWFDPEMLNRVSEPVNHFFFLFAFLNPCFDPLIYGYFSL
# Experiment: Inhibition of binding of radiolabeled histrelin to Gonadotropin-releasing hormone receptor (GnRHr) in rat pituitary gland membranes
# Type: cell membranes, Membrane
# Outline: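 Rat anterior pituitary membranes (male and female glands equal numbers), homogenized in 0.32 M sucrose/aprotinin, 4000g pellet, diluted 15-fold in 10 mM Hepes, 0.2% BSA, pH 7.6. Filtration onto PEI-treated glass filters, scintillation counting. IC50 in nM, duplicate, n = 1.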
row,Compound,IC50 [nM]
1,"CC(=O)Nc1ccc(C[C@H](NC(=O)[C@H](CO)NC(=O)[C@@H](Cc2cccnc2)NC(=O)[C@H](NC(=O)c2cnccn2)NC(=O)[C@@H](Cc2ccc3ccccc3c2)NC(C)=O)C(=O)N[C@H](Cc2ccc(NC(C)=O)cc2)C(=O)N[C@@H](CC(C)C)C(=O)N[C@@H](CCCCNC(C)C)C(=O)N2CCC[C@H]2C(=O)N[C@H](C)C(N)=O)cc1 (single isomer, unassigned)",1700
2,CC(=O)Nc1ccc(C[C@H](NC(=O)[C@H](NC=O)NC(=O)[C@@H](Cc2cccnc2)NC(=O)[C@@H](Cc2ccc(Cl)cc2)NC(=O)[C@@H](Cc2ccc3ccccc3c2)NC(C)=O)C(=O)N[C@H](Cc2ccc(NC(C)=O)cc2)C(=O)N[C@@H](CC(C)C)C(=O)N[C@@H](CCCCNC(C)C)C(=O)N2CCC[C@H]2C(=O)N[C@H](C)C(N)=O)cc1,0.84
3,CC(=O)Nc1ccc(C[C@H](NC(=O)[C@H](CO)NC(=O)[C@@H](Cc2cccnc2)NC(=O)[C@@H](NC(=O)[C@@H](Cc2ccc3ccccc3c2)NC(C)=O)N(C)C(=O)c2ccc(Cl)cc2)C(=O)N[C@H](Cc2ccc(NC(C)=O)cc2)C(=O)N[C@@H](CC(C)C)C(=O)N[C@@H](CCCCNC(C)C)C(=O)N2CCC[C@H]2C(=O)N[C@H](C)C(N)=O)cc1 (mixture of isomers),280
4,"CC(=O)Nc1ccc(C[C@H](NC(=O)[C@H](NC(=O)[C@@H](Cc2cccnc2)NC(=O)[C@@H](Cc2ccc(Cl)cc2)NC(=O)[C@@H](Cc2ccc3ccccc3c2)NC(C)=O)N(C)C=O)C(=O)N[C@H](Cc2ccc(NC(C)=O)cc2)C(=O)N[C@@H](CC(C)C)C(=O)N[C@@H](CCCCNC(C)C)C(=O)N2CCC[C@H]2C(=O)N[C@H](C)C(N)=O)cc1 (single isomer, unassigned)",0.9
5,"CC(=O)Nc1ccc(C[C@H](NC(=O)[C@H](CO)NC(=O)[C@@H](Cc2cccnc2)NC(=O)[C@@H](Cc2ccc(Cl)cc2)NC(=O)[C@@H](Cc2ccc3ccccc3c2)NC(C)=O)C(=O)N[C@H](Cc2ccc(NC(C)=O)cc2)C(=O)N[C@@H](CC(C)C)C(=O)N[C@H](C(=O)N2CCC[C@H]2C(=O)N[C@H](C)C(N)=O)N(C)C(=O)CCNC(C)C)cc1 (single isomer, unassigned)",0.5

# Further lines, results first:
row,IC50 [nM],Compound
1,0.3,CC(=O)Nc1ccc(C[C@H](NC(=O)[C@H](CO)NC(=O)[C@@H](Cc2cccnc2)NC(=O)[C@@H](Cc2ccc(Cl)cc2)NC(=O)[C@@H](Cc2ccc3ccccc3c2)NC(C)=O)C(=O)N[C@H](Cc2ccc(NC(C)=O)cc2)C(=O)N[C@@H](CC(C)C)C(=O)N[C@@H](CCCCNC(C)C)C(=O)N2CCC[C@H]2C(=O)N[C@H](C)C(N)=O)cc1
2,1.4,"CC(=O)Nc1ccc(C[C@H](NC(=O)[C@H](CO)NC(=O)[C@@H](NC(=O)c2ccncc2)NC(=O)[C@@H](Cc2ccc(Cl)cc2)NC(=O)[C@@H](Cc2ccc3ccccc3c2)NC(C)=O)C(=O)N[C@H](Cc2ccc(NC(C)=O)cc2)C(=O)N[C@@H](CC(C)C)C(=O)N[C@@H](CCCCNC(C)C)C(=O)N2CCC[C@H]2C(=O)N[C@H](C)C(N)=O)cc1 (single isomer, unassigned)"
3,36,"CC(=O)Nc1ccc(C[C@H](NC(=O)[C@H](CO)NC(=O)[C@@H](NC(=O)[C@@H](Cc2ccc(Cl)cc2)NC(=O)[C@@H](Cc2ccc3ccccc3c2)NC(C)=O)N(C)C(=O)c2cccnc2)C(=O)N[C@H](Cc2ccc(NC(C)=O)cc2)C(=O)N[C@@H](CC(C)C)C(=O)N[C@@H](CCCCNC(C)C)C(=O)N2CCC[C@H]2C(=O)N[C@H](C)C(N)=O)cc1 (single isomer, unassigned)"
4,0.63,"CC(=O)Nc1ccc(C[C@H](NC(=O)[C@@H](NC=O)NC(=O)[C@@H](Cc2cccnc2)NC(=O)[C@@H](Cc2ccc(Cl)cc2)NC(=O)[C@@H](Cc2ccc3ccccc3c2)NC(C)=O)C(=O)N[C@H](Cc2ccc(NC(C)=O)cc2)C(=O)N[C@@H](CC(C)C)C(=O)N[C@@H](CCCCNC(C)C)C(=O)N2CCC[C@H]2C(=O)N[C@H](C)C(N)=O)cc1 (single isomer, unassigned)"
